Publication PMC7610821 (Chemical communications (Cambridge, England), 2020)
Blank lines part the entries; values can stand above or below the molecule they belong to.

Tests used:
[1] = system: HCT116 cells; test: Cell viability of HCT116 cells by flow cytometry; format: cell-based, human; settings: HCT116, 40μM, 48 hours
Outline: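 Human colon cancer HCT116 cells were exposed to the test compound at 10 and 40 μM. A reference class I HDAC inhibitor was run alongside. Viability was scored by flow cytometry after 48 h of treatment.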

[2] = biological target: LSD1-CoREST-HDAC1 complex (Homo sapiens, UniProt Q13547); test: AMC-fluorescence histone deacetylase inhibition assay with purified complex; format: biochemical; settings: compared with CI-994, Fig 3A
[3] = system: Histone 3 Lysine 56 acetylation (H3K56Ac); test: H3K56 acetylation by quantitative western blotting in ES cells; format: cell-based; settings: E14 mouse ES cells, 24h; CI-994 = 40μM, Panobinostat = 30 nM

LSD1-CoREST-HDAC1 complex, sequence (Q13547 whole entry, other chains not shown): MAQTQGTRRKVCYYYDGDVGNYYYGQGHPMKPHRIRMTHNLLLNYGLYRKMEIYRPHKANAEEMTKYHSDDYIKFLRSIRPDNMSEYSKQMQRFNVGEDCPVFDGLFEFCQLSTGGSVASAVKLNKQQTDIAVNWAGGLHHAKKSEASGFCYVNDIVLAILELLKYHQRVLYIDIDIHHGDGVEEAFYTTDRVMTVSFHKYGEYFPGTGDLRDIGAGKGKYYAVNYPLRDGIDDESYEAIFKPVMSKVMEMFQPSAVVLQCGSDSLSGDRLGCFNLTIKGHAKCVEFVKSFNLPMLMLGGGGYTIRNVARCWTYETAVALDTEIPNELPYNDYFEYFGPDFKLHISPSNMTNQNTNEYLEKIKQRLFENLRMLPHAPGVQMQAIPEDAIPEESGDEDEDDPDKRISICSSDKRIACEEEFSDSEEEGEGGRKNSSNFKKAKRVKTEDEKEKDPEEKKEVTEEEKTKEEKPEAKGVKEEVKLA
LSD1-CoREST-HDAC1 complex, sequence (Q9UKL0 86-485 partner limits assumed, other chains not shown): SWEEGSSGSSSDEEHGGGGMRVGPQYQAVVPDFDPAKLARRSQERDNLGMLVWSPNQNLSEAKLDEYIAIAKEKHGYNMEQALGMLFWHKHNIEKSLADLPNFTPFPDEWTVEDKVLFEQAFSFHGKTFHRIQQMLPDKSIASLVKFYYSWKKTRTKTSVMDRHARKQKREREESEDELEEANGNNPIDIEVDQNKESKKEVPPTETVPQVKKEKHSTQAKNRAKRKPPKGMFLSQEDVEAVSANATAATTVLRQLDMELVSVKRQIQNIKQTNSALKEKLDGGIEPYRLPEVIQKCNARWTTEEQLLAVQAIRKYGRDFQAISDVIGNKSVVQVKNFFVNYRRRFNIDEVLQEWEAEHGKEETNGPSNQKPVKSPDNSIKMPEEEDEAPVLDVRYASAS

Structure (SMILES): CC(=O)Nc1ccc(C(=O)Nc2ccccc2N)cc1 [CI-994]
- Cell death [1]: 73%

- HDAC inhibition of the LSD1-CoREST-HDAC1 complex (in words) [2]: no HDAC inhibition
Structure (SMILES): CC(=O)Nc1ccc(C(=O)Nc2ccccc2NC(=O)OC(C)(C)C)cc1 [Compound 5]

Structure (SMILES): Cc1[nH]c2ccccc2c1CCNCc1ccc(/C=C/C(=O)NO)cc1 [Panobinostat]
- H3K56 acetylation increase, fold compared to non-treated cells [3]: 15-20 fold
